Test results as given in ChEMBL document CHEMBL3259666, “Discovery of a neuroprotective chemical, (S)-N-(3-(3,6-dibromo-9H-carbazol-9-yl)-2-fluoropropyl)-6-methoxypyridin-2-amine [(-)-P7C3-S243], with improved druglike properties” (J Med Chem, 2014).
Calls of active or inactive are those of the source. No cut-off for these calls is given here.

Legend:
Mus musculus [1] = assay: Neuroprotective activity in wild type C57BL/J6 mouse assessed as survival of newborn hippocampal neurons at 10 uM, icv administered for 7 days by BrdU staining-based immunohistochemical analysis relative to vehicle-treated control; format: functional, organism-based
In short: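 Adult (12 week old) C57BL/J6 mice, environmentally deprived; compound infused via osmotic minipump into left lateral ventricle at 0.5 μL/h for 7 days. BrdU IP 50 mg kg–1 day–1 for 6 days during infusion; perfusion 24 h after last BrdU. BrdU+ cells in SGZ/dentate gyrus of contralateral hemisphere counted in every fifth 40 μm section, normalized to dentate gyrus volume; mean ± SEM.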

Mus musculus [2] = assay: Toxicity in C57Bl/6 mouse assessed as effect on weight up to 10 mg/kg/day, ip bid administered for 21 days; format: organism-based; design: route intraperitoneal; conditions: in vivo, 504 h
Mus musculus [3] = assay: Toxicity in C57Bl/6 mouse assessed as effect on behavior up to 10 mg/kg/day, ip bid administered for 21 days; format: organism-based; design: route intraperitoneal; conditions: in vivo, 504 h
Mus musculus [4] = assay: Toxicity in C57Bl/6 mouse assessed as effect on appearance up to 10 mg/kg/day, ip bid administered for 21 days; format: organism-based; design: route intraperitoneal; conditions: in vivo, 504 h
Mus musculus [5] = assay: Neuroprotective activity in wild type C57BL/J6 mouse assessed as survival of newborn hippocampal neurons at 10 uM, icv administered for 7 days by BrdU staining-based microscopy relative to vehicle-treated control; format: functional, organism-based
In short: (§1)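 Adult (12-week) wild-type C57BL/J6 mice. Compound infused ICV into the left lateral ventricle by osmotic minipump at 0.5 μL/h for 7 days, with BrdU 50 mg/kg/day IP for 6 days. Perfused 24 h after the last BrdU dose. BrdU antigen unmasked (formamide/SSC at 65 °C, then 2 M HCl); anti-BrdU staining. BrdU+ cells in the contralateral dentate gyrus SGZ counted in every fifth 40 μm section and normalised to dentate gyrus volume.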

Mus musculus [6] = assay: Neuroprotective activity in wild type C57BL/J6 mouse assessed as survival of newborn hippocampal neurons at 1 to 10 mg/kg/day, ip bid administered for 7 days by BrdU staining-based immunohistochemical analysis relative to vehicle-treated control; format: functional, organism-based
In short: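 Adult (12-week) wild-type C57BL/J6 mice. Compound given IP twice daily for 7 days, with BrdU 50 mg/kg/day IP. Perfused with 4% paraformaldehyde 24 h after the last BrdU dose. Anti-BrdU immunostaining after formamide/HCl unmasking. BrdU+ cells in the dentate gyrus SGZ counted in every fifth 40 μm section and normalised to dentate gyrus volume; mean ± SEM.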

Mus musculus [7] = assay: Neuroprotective activity in wild type C57BL/J6 mouse assessed as survival of newborn hippocampal neurons at 0.1 to 10 uM, icv administered for 7 days by BrdU staining-based microscopy relative to vehicle-treated control; format: functional, organism-based; in short: as §1
Mus musculus [8] = assay: Neuroprotective activity in substantia nigra of C57Bl/6 mouse neurogenesis model assessed as protection from MPTP-induced cell death in mature neurons at 1 mg/kg/day, ip bid administered for 21 days by immunohistochemical analysis relative to vehicle-treated control; format: functional, organism-based
In short: (§2)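 MPTP model in adult male C57Bl/6 mice, individually housed 1 week. MPTP free base 30 mg/kg/day IP for 5 days. From day 6 (24 h after the last MPTP dose), compound or vehicle given IP twice daily for 21 days. Mice were then perfused with 4% paraformaldehyde. SNc sectioned at 30 μm intervals and every fourth section stained for TH (DAB, hematoxylin counterstain). TH+ cells counted blinded; mean ± SEM, compared with vehicle + MPTP.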

Mus musculus [9] = assay: Neuroprotective activity in substantia nigra of C57Bl/6 mouse neurogenesis model assessed as protection from MPTP-induced cell death in mature neurons at 10 mg/kg/day, ip bid administered for 21 days by immunohistochemical analysis relative to vehicle-treated control; format: functional; conditions: route intraperitoneal; in short: as §2
Hepatocyte = assay: Half life in mouse hepatocytes; format: ADME, cell-based
Liver = assay: Half life in mouse liver microsomes; format: ADME
Liver microsome [10] = assay: Half life in rat liver microsomes; format: ADME
Liver microsome [11] = assay: Half life in dog liver microsomes; format: ADME, Canis lupus familiaris
[12] = Half life in monkey liver microsomes; format: ADME, Macaca mulatta; conditions: rhesus monkey
Liver microsome [13] = assay: Half life in human liver microsomes; format: ADME
Brain [14] = assay: AUC in mouse brain at 10 mg/kg, iv by HPLC/MS/MS analysis; format: ADME, organism-based; design: dose 10 mg/kg, route intravenous; conditions: in vivo
In short: (§3)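 Mouse PK. Compound formulated in 5% DMSO/10% cremophor EL/85% D5W (pH 7.2) and given IV, IP or by oral gavage. Mice killed at varying times with CO2. Citrated plasma and PBS brain homogenate (3-fold volume) were protein-precipitated with acetonitrile containing 0.15% formic acid and analysed by HPLC/MS/MS against spiked blank standards. Noncompartmental analysis was used, with F = (AUCoral/AUCIV)×(DoseIV/Doseoral)×100%. Values are mean ± SEM.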

Brain [15] = assay: AUC in mouse brain at 10 mg/kg, ip by HPLC/MS/MS analysis; format: ADME, organism-based; design: dose 10 mg/kg, route intraperitoneal; conditions: in vivo; in short: as §3
Brain [16] = assay: AUC in mouse brain at 20 mg/kg, ip by HPLC/MS/MS analysis; format: ADME, organism-based; design: dose 20 mg/kg, route intraperitoneal; conditions: in vivo; in short: as §3
Brain [17] = assay: AUC in mouse brain at 20 mg/kg, po by HPLC/MS/MS analysis; format: ADME, organism-based; design: dose 20 mg/kg, route oral; conditions: in vivo; in short: as §3
Brain [18] = assay: Bioavailability in mouse brain at 10 mg/kg, ip by HPLC/MS/MS analysis; format: ADME, organism-based; conditions: in vivo; in short: as §3
Brain [19] = assay: Bioavailability in mouse brain at 20 mg/kg, ip by HPLC/MS/MS analysis; format: ADME, organism-based; conditions: in vivo; in short: as §3
Brain [20] = assay: Bioavailability in mouse brain at 20 mg/kg, po by HPLC/MS/MS analysis; format: ADME, organism-based; conditions: in vivo; in short: as §3
Plasma [21] = assay: Bioavailability in mouse plasma at 10 mg/kg, ip by HPLC/MS/MS analysis; format: ADME, organism-based; conditions: in vivo; in short: as §3
Plasma [22] = assay: Bioavailability in mouse plasma at 20 mg/kg, ip by HPLC/MS/MS analysis; format: ADME, organism-based; conditions: in vivo; in short: as §3
Plasma [23] = assay: Bioavailability in mouse plasma at 20 mg/kg, po by HPLC/MS/MS analysis; format: ADME, organism-based; conditions: in vivo; in short: as §3
[24] = Half life in mouse at 10 mg/kg, iv by HPLC/MS/MS analysis; format: ADME, organism-based; design: dose 10 mg/kg, route intravenous; conditions: in vivo; in short: as §3
[25] = Half life in mouse at 10 mg/kg, ip by HPLC/MS/MS analysis; format: ADME, organism-based; design: dose 10 mg/kg, route intraperitoneal; conditions: in vivo; in short: as §3
[26] = Half life in mouse at 20 mg/kg, ip by HPLC/MS/MS analysis; format: ADME, organism-based; design: dose 20 mg/kg, route intraperitoneal; conditions: in vivo; in short: as §3
[27] = Half life in mouse at 20 mg/kg, po by HPLC/MS/MS analysis; format: ADME, organism-based; design: dose 20 mg/kg, route oral; conditions: in vivo; in short: as §3

OC(CNc1ccccc1)Cn1c2ccc(Br)cc2c2cc(Br)ccc21 (stereo not given)
Activity (Mus musculus [1]): Active

COc1cccc(NCC(F)Cn2c3ccc(Br)cc3c3cc(Br)ccc32)n1 (racemic)
Activity (Mus musculus [2]): Non-toxic
Activity (Mus musculus [3]): Non-toxic
Activity (Mus musculus [4]): Non-toxic
Activity (Mus musculus [5]): Active
Activity (Mus musculus [1]): Active
Activity (Mus musculus [6]): Active
Activity (Mus musculus [7]): Active
Activity (Mus musculus [8]): Active
Activity (Mus musculus [9]): 85%
t1/2 (Hepatocyte): > 4 h
t1/2 (Liver): 0.817 h
t1/2 (Liver microsome [10]): > 4 h
t1/2 (Liver microsome [11]): 0.75 h
t1/2 [12]: 1.35 h
t1/2 (Liver microsome [13]): 1.95 h
AUC (Brain [14]): 671 µg·min/g
AUC (Brain [15]): 189 µg·min/g
AUC (Brain [16]): 319 µg·min/g
AUC (Brain [17]): 388 µg·min/g
F (Brain [18]): 28%
F (Brain [19]): 48%
F (Brain [20]): 29%
F (Plasma [21]): 66%
F (Plasma [22]): 90%
F (Plasma [23]): 38%
half-life [24]: 7.4 h
half-life [25]: > 24 h
half-life [26]: 15 h
half-life [27]: 9.6 h
